Source: PubChem BioAssay
ABCB1 inh – ABCB1 efflux pump inhibitors, primary screen, cell-based, multiplex, flow cytometry, ABCG2 counter-screen; actives 0.067% (n = 190,000); CCRF-Adr cells, JC-1 efflux; inhibition, % at 6.6 µM; ATP-dependent translocase ABCB1 (Homo sapiens), P08183; in the data active means inhibition above about 40%;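 further: 0% = vehicle and 100% = reference inhibitor; higher value means more JC-1 retained so stronger ABCB1 efflux block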
zfTRPN1 agonist – zebrafish TRPN1 channel agonists, primary screen, cell-based, HEK293, calcium fluorescence; transient receptor potential cation channel N1 (TRPN1/NompC), Danio rerio; HEK293 zebrafish TRPN1-YFP, Fluo-8 calcium fluorescence; 100% = response to 87 µM carbachol; activation, % at 3 µM; actives 0.18% (n = 220,000); AID 1424, 2008;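 active means activation above its plate's cutoff, the mean activation of test wells on that plate plus 3 SD, cut at about 19% in these data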;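 further: 0% = DMSO alone and 100% = 87 µM carbachol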
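Material: zebrafish TRPN1-YFP in HEK293 cells; Doses: single test compound dose, 3 µM nominal, 0.3% DMSO; Timing: dye loading 1 h at 37 °C, then 30 min room temperature; Technique: intracellular calcium fluorescence with Fluo-8; Benchmarks: high carbachol 87 µM, low DMSO alone.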
ROMK primary – ROMK potassium channel modulators, primary screen, cell-based, thallium flux, MLSMR library. ATP-sensitive inward rectifier potassium channel 1 (Homo sapiens), P48048. Tet-inducible ROMK, thallium flux fluorescence; actives lie on both sides. B-score at 10 µM. actives 2% (n = 130,000);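 active means signal ratio slope over the read window, or its plate-corrected B-score, at least 3 SD from the plate mean, either direction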;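 further: B-score of the F/F0 ratio slope over 7 to 12 s after thallium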
Calb biofilm kill – clotrimazole potentiators killing C. albicans biofilm, primary screen, 4-compound mixtures. C. albicans biofilm persisters + clotrimazole, fluorescence viability; primary screen in compound mixtures of four per well. inhibition, % at 7.6 µM. actives 0.02% (n = 120,000);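 active means inhibition above 30.3% in the primary screen of four-compound pools, then above 30% when the compound was retested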;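 further: compounds exposed to preformed 24 h biofilms for 48 h; 0% = untreated biofilm control and 100% = clotrimazole plus chlorhexidine kill blank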
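Test system: C. albicans biofilms. Buffer or medium: RPMI/MOPS medium, pH 7.0. Timing: 48 h compound exposure at 37 °C. Technique: Alamar Blue fluorescence. Evaluation: percent inhibition of biofilm viability.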
TRPML3 ag – human TRPML3 channel agonists, primary screen, cell-based, HEK293 TRPML3-YFP, Fluo-8 calcium fluorescence, 3 µM; Mucolipin-3 (Homo sapiens), Q8TDD5; 100% = the carbachol control signal; activation, % at 3 µM; actives 0.29% (n = 220,000); AID 1448, 2008;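 active means activation above its plate's cutoff, the mean activation of the plate's test wells plus 3 SD, cut at about 12% in these data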;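 further: 0% = DMSO only wells and 100% = carbachol wells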
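Test system: HEK293 cells stably carrying human TRPML3-YFP; Doses: single dose, 3 µM final nominal compound, 0.3% DMSO final; Schedule: dye loading 1 h 37 °C then 30 min ambient, 125 s read; Technique: Fluo-8 calcium fluorescence; Benchmarks: high control carbachol 87 µM, low control DMSO.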
ABCG2 block – ABCG2 efflux pump inhibitors, primary screen, multiplex with ABCB1, IgMXP3 cells, flow cytometry; Broad substrate specificity ATP-binding cassette transporter ABCG2 (Homo sapiens), Q9UNQ0; JC-1 efflux; inhibition, % at 6.6 µM; actives 0.1% (n = 190,000); AID 1325, 2008;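 active means inhibition above 80%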;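 further: 0% = DMSO and 100% = nicardipine control wells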
Target sequence (Q9UNQ0 whole entry, looked up): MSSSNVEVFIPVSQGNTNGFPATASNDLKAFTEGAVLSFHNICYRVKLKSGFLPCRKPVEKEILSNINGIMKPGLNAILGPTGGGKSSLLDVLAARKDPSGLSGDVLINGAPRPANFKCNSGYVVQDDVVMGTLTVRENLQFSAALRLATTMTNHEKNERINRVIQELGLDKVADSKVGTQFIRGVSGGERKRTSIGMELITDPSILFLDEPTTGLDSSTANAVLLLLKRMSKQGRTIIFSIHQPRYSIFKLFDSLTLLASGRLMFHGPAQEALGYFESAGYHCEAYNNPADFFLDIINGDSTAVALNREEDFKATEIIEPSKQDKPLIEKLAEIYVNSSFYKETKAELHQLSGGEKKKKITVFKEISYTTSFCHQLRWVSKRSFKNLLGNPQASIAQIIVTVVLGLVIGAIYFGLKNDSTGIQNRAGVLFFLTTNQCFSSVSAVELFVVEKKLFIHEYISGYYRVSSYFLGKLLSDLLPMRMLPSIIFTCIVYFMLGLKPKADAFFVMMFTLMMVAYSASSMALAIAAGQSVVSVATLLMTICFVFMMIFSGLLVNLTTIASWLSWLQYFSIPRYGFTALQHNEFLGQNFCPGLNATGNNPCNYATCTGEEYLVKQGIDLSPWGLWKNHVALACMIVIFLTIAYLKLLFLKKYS
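Incubation: cells with compound and JC-1, 10 min at 25 °C, rotating, no wash / Test system: IgMXP3 (ABCG2) plus far-red-tagged CCRF-Adr (ABCB1) cells / Compound dosing: one concentration, 6.6 µM final / Also added: JC-1 fluorescent substrate / Evaluation: efflux inhibition in percent versus controls / Detection: flow cytometry, 530 nm JC-1 signal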
TRPN1 ag 2 – zebrafish TRPN1 channel agonists, counter-screen for TRPML3 agonist project, cell-based, HEK293 TRPN1-YFP, Fluo-8 calcium. Fluo-8 calcium fluorescence; scaled: carbachol wells 100%, DMSO wells 0%. shares compounds with TRPML3 ag. actives 10% (n = 310). activation, % at 3 µM;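 active means mean activation over replicates above a set limit taken from the earlier TRPN1 channel primary screen, cut at about 19% in these data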;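 further: 100% = carbachol and 0% = 0.3% DMSO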
TRPML3 confirm – human TRPML3 channel agonists, confirmation, cell-based, HEK293 TRPML3-YFP, Fluo-8 calcium, triplicate; shares compounds with TRPML3 ag; Fluo-8 calcium fluorescence; 100% set by carbachol, 0% by DMSO; activation, % at 3 µM; actives 80% (n = 310);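 active means activation above a set limit derived from the earlier primary screen, cut at about 12% in these data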
* = called active by the depositor; . = no result shown. Only a selection was taken, and hits are over-represented in it overall.

SMILES	ABCB1 inh	zfTRPN1 agonist	ROMK primary	Calb biofilm kill	TRPML3 ag	ABCG2 block	TRPN1 ag 2	TRPML3 confirm
CC(C)[C@H](NS(=O)(=O)c1ccc2c(c1)OCCO2)C(=O)OCC(=O)Nc1cccc(Cl)c1Cl	1.4	0.2	.	5.3	19.8*	14.2	1.3	33.2*
Cc1c(CCOC(=O)c2ccccc2)sc[n+]1Cc1ccccc1	0.4	0.7	-0.113	22.6	0.2	4.2	.	.
CCOCC(=O)Nc1ccccc1C(=O)N1CCOCC1	0.4	2.5	-1.45	7.4	-0.1	3.7	.	.
Cc1ccc(S(=O)(=O)Nc2ccccc2-c2ccccc2)cc1	0.4	-1.2	.	.	91.4*	0.9	-0.7	97.1*
O=C(CN1CCN(S(=O)(=O)c2ccc(F)cc2)CC1)Nc1ccc(Cl)c(C(F)(F)F)c1	1.9	1.4	.	.	15.1*	7.6	4.4	42.7*
Cc1ccc(Nc2ccc(C(=O)NCCc3ccccc3)cn2)cc1	0.5	0.2	2.08	8.3	0.3	7.5	.	.
Nc1cc2c(cc1O)CCCC2	1.2	1.5	0.284	8.6	0.2	6.0	.	.
Cc1nnc(-c2ccccc2)c(=O)n1/N=C/c1c(O)ccc2ccccc12	0.0	14.6	.	.	13.2*	1.6	1.9	0.8
COc1cc(C(C[N+](=O)[O-])c2c(-c3ccccc3)cc3ccccn23)cc(OC)c1OC (centres undefined)	0.8	-1.1	-1.36	.	0.4	4.0	.	.
Cc1ccccc1NC(=O)CSc1ccncc1	.	1.6	.	14.0	0.3	.	.	.
CN(c1ccc(OCc2nnc(-c3ccccc3)o2)cc1)S(=O)(=O)c1ccccc1	0.0	1.4	-1.2	.	40.2*	0.7	1.6	36.8*
CC(C)N(C(=O)c1ccc2nc(-c3ccccc3)c(-c3ccccc3)nc2c1)C(C)C	1.8	-1.0	1.32	16.4	83.8*	7.8	-1.4	104.1*
COc1ccc(/C=C2\C(=O)NC(=S)N2C(=O)c2ccc(F)cc2)cc1	0.0	13.8	.	21.8	13.8*	-6.7	16.4	10.4
Cc1ccc(CNC(=O)COC(=O)c2cncc(Br)c2)cc1	-0.1	0.6	-0.12	12.6	0.3	1.8	.	.
CCOc1ccc2ncc(S(=O)(=O)c3ccccc3)c(N3CCC4(CC3)OCCO4)c2c1	15.4	-2.3	.	8.2	-0.6	22.6	.	.
COc1ccc(Cl)cc1C(=O)CSc1nnnn1C1CCCC1	-1.7	-1.1	-0.745	.	74.5*	1.6	-1.3	50.6*
O=S(=O)(Nc1ccccc1N1CCCCC1)c1ccc(F)cc1F	-0.1	-3.2	-0.0407	-1.7	15.8*	1.3	-3.3	10.8
CCOC(=O)N1CCC(N2C(=O)c3ccccc3C2Nc2ccc(S(=O)(=O)N3CCCCC3)cc2)CC1 (centres undefined)	3.2	2.2	-0.705	12.8	14.6*	0.4	1.3	9.8
O=C1C2C3C=CC(C3)C2C(=O)N1c1ccc(N2CCN(c3ccccn3)CC2)c([N+](=O)[O-])c1 (centres undefined)	5.6	8.6	.	17.6	15.8*	15.8	8.7	20.5*
